VIM-2 inh – inhibitors of Pseudomonas aeruginosa VIM-2 metallo-beta-lactamase | purified VIM-2, nitrocefin hydrolysis, epi-absorbance fluorescence | inhibition, % at 5.6 µM | 0.89% of 290,000 active | AID 1527;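 active means inhibition above the mean of all tested compounds plus 3 SD, cutoff set per screening run, cut at about 7.5% in these data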;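 further: red hydrolysis product quenches plate fluorescence so inhibitors raise well fluorescence; 0% = enzyme with DMSO and 100% = DMSO without enzyme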
CHT inh – inhibitors of human choline transporter CHT; CHT-expressing cells, membrane potential dye, choline response; hits give low values; B-score at 10 µM; 0.86% of 310,000 active; AID 488975;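 active means B-score over 3 SD under the library average, and starting fluorescence ratio not unusually high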;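 further: choline stimulus applied at its EC90 after an EC20 pre-addition; B-score computed on integrated fluorescence ratio after choline addition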
CHT PAM – allosterically activates the human high affinity choline transporter; 0.49% of 310,000 active; AID 488977; Q9GZV3; CHT-expressing cells, membrane potential dye, choline EC20; hits give high values; LV-AA mutant CHT in HEK293 cells; B-score at 10 µM;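 active means initial fluorescence not abnormally high and integrated response B-score, plate-corrected, over 3 SD above library mean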
ANO1 block – blocks the mouse calcium-activated chloride channel TMEM16A | normalized B-score (activity score, 25-100; higher = stronger inhibition) at 10 µM | AID 588511 | HEK293 TMEM16A/YFP iodide influx fluorescence, ionomycin | Q8BHY3 | 1.2% of 310,000 active;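 active means ratio plate-corrected score three or more library SD toward inhibition, starting fluorescence score within five deviations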;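 further: score derived from kinetic fluorescence span divided by baseline fluorescence per well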
Target sequence (Q8BHY3 whole entry, looked up): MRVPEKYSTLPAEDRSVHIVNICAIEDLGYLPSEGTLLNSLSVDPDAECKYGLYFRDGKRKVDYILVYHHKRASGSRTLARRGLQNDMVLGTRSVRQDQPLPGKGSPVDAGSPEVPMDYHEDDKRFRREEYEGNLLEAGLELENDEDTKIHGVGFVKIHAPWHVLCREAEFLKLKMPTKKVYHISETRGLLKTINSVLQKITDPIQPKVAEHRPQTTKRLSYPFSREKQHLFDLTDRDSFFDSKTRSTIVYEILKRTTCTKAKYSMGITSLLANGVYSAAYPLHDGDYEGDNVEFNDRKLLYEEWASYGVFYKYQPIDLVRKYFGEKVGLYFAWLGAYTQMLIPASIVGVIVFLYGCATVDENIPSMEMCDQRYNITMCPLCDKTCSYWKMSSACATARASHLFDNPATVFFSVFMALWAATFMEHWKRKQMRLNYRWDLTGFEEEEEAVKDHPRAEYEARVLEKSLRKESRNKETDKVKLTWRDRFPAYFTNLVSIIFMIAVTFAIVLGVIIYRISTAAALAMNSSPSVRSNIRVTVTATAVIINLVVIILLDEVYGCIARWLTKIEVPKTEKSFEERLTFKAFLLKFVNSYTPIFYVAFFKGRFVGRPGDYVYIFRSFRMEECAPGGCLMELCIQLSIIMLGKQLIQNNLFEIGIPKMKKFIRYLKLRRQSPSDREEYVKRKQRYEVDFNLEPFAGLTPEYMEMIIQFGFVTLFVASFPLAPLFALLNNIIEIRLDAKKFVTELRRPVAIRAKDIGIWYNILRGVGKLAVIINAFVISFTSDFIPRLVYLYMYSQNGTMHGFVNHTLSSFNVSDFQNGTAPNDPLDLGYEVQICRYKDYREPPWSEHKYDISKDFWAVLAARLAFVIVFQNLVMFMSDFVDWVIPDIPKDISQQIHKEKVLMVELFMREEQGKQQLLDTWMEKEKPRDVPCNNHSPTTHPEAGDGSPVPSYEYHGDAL
IMP-1 inh – blocks Pseudomonas aeruginosa IMP-1 metallo-beta-lactamase; AID 1556; 0.45% of 290,000 active; inhibition, % at 5.6 µM; purified IMP-1, nitrocefin hydrolysis, epi-absorbance fluorescence;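 active means inhibition above the mean plus 3 SD of all compounds in the same screening run, cut at about 4.5% in these data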;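 further: 0% = IMP-1 with DMSO and 100% = DMSO wells lacking enzyme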
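Assay system: purified IMP-1; Quantity: IMP-1 0.2 nM before substrate addition; Medium: HEPES buffer pH 7.1 with ZnSO4 and Brij 35; Incubation: 15 min enzyme–compound preincubation, then 25 min nitrocefin reaction, 25 °C; Signal: fluorescence quenching readout, ex 480/em 530 nm; Controls: DMSO with and without IMP-1; Repeats: singlicate testing.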
TMEM16A act – mouse TMEM16A channel activation, primary screen; AID 623877; 0.3% of 340,000 active; B-score at 10 µM; Q8BHY3; HEK293 TMEM16A/YFP-H148Q/I152L, iodide quench fluorescence; hits give low values;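 active means fluorescence-ratio B-score plate-corrected deviation score at least 3 library SD below zero, with starting fluorescence score within 5 deviations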;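 further: channel opened by trigger with iodide after compound preincubation; score built on the fluorescence ratio of max minus min over baseline; more negative score means more quench and so TMEM16A activation or potentiation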
* hit, by the source's call; i = inactive; x = not tested or not shown. Compounds with a hit are over-represented: about 3.4% of the library has one in this group of screens.

SMILES	VIM-2 inh	CHT inh	CHT PAM	ANO1 block	IMP-1 inh	TMEM16A act
CCN1CCN(C(=O)c2cc3c(=O)n4ccccc4nc3s2)CC1	12*	i	i	i	-2	i
CN(C(=O)C1CCN(S(=O)(=O)c2ccccc2)CC1)c1c(N)n(Cc2ccccc2)c(=O)[nH]c1=O	x	i	i	i	x	i
CCCn1c(SCC(=O)N2CC(=O)Nc3ccccc32)n[nH]c1=O	x	x	x	x	x	i
CCOC(=O)N1CCN(C(=O)COc2cc(=O)n(C)c3ccccc23)CC1	-6	i	i	25*	-3	i
O=C(NC(C(=O)N/N=C/c1ccncc1)c1n[nH]c(=O)c2ccccc12)c1ccccc1 (stereo unspecified)	-2	i	i	i	-1	i
CCCc1nnc(SCC(=O)N(CC)CC)n1CC1CCCO1 (stereo unspecified)	-1	i	i	i	-2	i
COc1cccc2cc3c(=O)oc4ccccc4c3nc12	4	i	i	i	1	-12*
CCc1ccc(OCCOCC(O)CN2CCN(Cc3ccc(Cl)cc3)CC2)cc1 (stereo unspecified)	-5	i	i	100*	-3	i
c1ccc(-c2nc(N3CCCCCC3)c3ccccc3n2)nc1	3	i	i	i	5.8*	i
CCOc1ccc(Br)cc1/C(C)=N\NC1=NCCN1	-4	i	i	100*	-6	i
CCOC1=C/C(=C/c2c(N)n3nc(CC(=O)N4CCCC4)sc3nc2=O)C=CC1=O	-4	i	i	i	-1	i
CCOC(=O)C1CCN(C(=O)/C=C/c2ccc3c(c2)OCO3)CC1	-1	i	i	i	-1	i
CCOC(=O)N1CCC(NS(=O)(=O)c2ccc(NC(C)=O)c(Cl)c2)CC1	-1	i	i	i	-3	i
NC(=O)CCn1c(C(=O)c2cc(Cl)c(N)c(Cl)c2)c2ccccc2[n+]1[O-]	7.8*	i	i	i	-4	i
CCOc1ccccc1CNC(=O)C1CCCN(c2nnc(C)c3c(C)n(-c4ccccc4)nc23)C1 (stereo unspecified)	0	i	i	i	1	i
Cn1c(-c2ccc3c(c2)OCO3)c(C(=O)O)c(=O)c2ccccc21	11*	i	i	i	-1	i
CN(C1=C(N2CCCCC2)C(=O)c2ccccc2C1=O)c1ccccc1	0	-5.8*	i	i	-5	i
CN(C(=O)c1cc2ccccc2cc1O)C1CCCCC1	-2	i	i	i	-1	i
Cc1cccc(OCc2nnc(SCC(=O)NC3CCCCC3)n2C)c1	-1	i	i	i	-2	i
Cc1ccc(NC(=O)CC(O)(C(F)(F)F)C(F)(F)F)c(Br)c1	-3	-5.2*	i	i	-3	i
NS(=O)(=O)c1cccc(NC(=O)COC(=O)Cc2ccc(S(=O)(=O)N3CCCCC3)s2)c1	-4	i	i	i	5.6*	i
CCc1nnc(NC(=O)CSc2nnc(-c3ccccc3O)n2CC)s1	-4	i	i	i	-2	i
CN(C)c1ccc(C=C2SC(=S)NC2=O)cc1	x	x	x	x	x	i
Cc1cc(NCc2ccccc2)nc2ccccc12	0	i	i	i	-1	i
CCOc1ccc(NC(=O)CN(C)C(=O)c2sc3ccccc3c2Cl)cc1OCC	x	i	i	i	x	i
SMILES	VIM-2 inh	CHT inh	CHT PAM	ANO1 block	IMP-1 inh	TMEM16A act
COc1ccccc1OCCNC(=O)c1ccc(NC(=O)CC2SC(N3CCCC3)=NC2=O)cc1 (stereo unspecified)	x	x	x	x	x	i
O=C(Cc1ccc(Cl)cc1)SCc1ccccc1	x	x	x	x	x	i
COc1ccc(C2=NOC(C(=O)NC(C)C)C2)cc1 (stereo unspecified)	-3	i	i	i	-3	i
COc1ccc(N(CC(O)Cn2c3ccccc3c3ccccc32)S(=O)(=O)c2ccccc2)cc1 (stereo unspecified)	0	i	i	i	-2	-4.8*
Cn1c(=O)c2c(nc(SCC(=O)N3CCOCC3)n2C)n(C)c1=O	1	i	i	i	-1	i
O=C(NCc1ccco1)C1(S(=O)(=O)c2ccccc2)CC=CC1	-3	i	i	i	-2	i
O=C(CSc1ccc(F)cc1)N1CCOCC1	-2	i	i	i	-1	i
COc1ccc(S(=O)(=O)N2CCOCC2)cc1NC(=O)c1ccc(=O)[nH]c1	x	x	x	x	x	i
CCC(C)NC(=O)c1ccccc1C(=O)NC(C)CC (stereo unspecified)	-1	i	i	i	6.1*	i
Nc1c(/C=C2/C=CC(=O)C(O)=C2)c(=O)nc2sc(CC(=O)N3CCCCC3)nn12	11*	i	i	i	-6	-5.5*
C[C@H]1[C@H](C)CC[C@]2(C(=O)O)CC[C@]3(C)C(=CC[C@@H]4[C@@]5(C)C[C@@H](O)[C@H](O)C(C)(C)[C@@H]5CC[C@]43C)[C@H]12	-1	i	i	i	-3	-9.7*
O=C(O)CSc1ncnc2c1sc1nc(-c3ccccc3)c3c(c12)CCC3	-2	i	i	i	9.4*	i
CC(C)CN(C(=O)C1=NN(c2ccccc2)C(=O)CC1)c1c(N)n(Cc2ccccc2)c(=O)[nH]c1=O	x	x	x	x	x	i
NC(=O)C1CN(C(=O)c2nn(Cc3ccccc3)c(=O)c3ccccc23)c2ccccc2O1 (stereo unspecified)	x	x	x	x	x	i
O=S(=O)(c1cnc[nH]1)N1CCN(C(c2ccc(F)cc2)c2ccc(F)cc2)CC1	0	i	i	i	-3	i
CCCCCc1ccc(OCCCC[n+]2cccc(C)c2)c(CCCCC)c1	1	i	i	100*	-2	i
O=C(NC(=S)NNC(=O)c1ccccc1[N+](=O)[O-])c1ccc(Br)cc1	-4	i	i	i	-4	i
COc1ccc(S(=O)(=O)Nc2nc3ccccc3s2)cc1	-4	i	i	i	-1	i
COc1ccc(-c2oc(NC(=O)CCl)c(C#N)c2-c2ccc(OC)cc2)cc1	-4	i	i	100*	-6	i
COC(=O)c1ccc(CSc2nc3ccccc3c(=O)n2-c2ccc(OC)c(OC)c2)o1	-3	i	i	i	-5	i
CCOc1ccc(CNC(=O)Cn2nc(C)c3c(C)n(-c4ccc(C)cc4)nc3c2=O)cc1	0	i	i	i	11*	i
CCCCCCOC(=O)C[N+](C)(C)CCOC1CC2CCC1(C)C2(C)C (stereo unspecified)	-3	i	8.5*	i	-3	i
COc1ccccc1OCCCCOc1ccccc1C(C)=O	-1	i	i	25*	-2	i

Source: PubChem
